# Screening results (PubChem)
# FGF22 binding = binders of recombinant human FGF22 by thermal shift | activity (Tm shift, normalised), % at 9.99 µM | SYPRO orange fluorescence; percent of sucrose octasulfate shift, DMSO zero | Q9HCT0 | actives 1.5% (n = 340,000);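 active = mean Tm shift, scaled 0 neutral to 100 positive control, at about 1.3% or above, every replicate too, limit read from the data; inconclusive = no clear call, values can overlap the other calls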
# Target sequence (Q9HCT0 whole entry, looked up): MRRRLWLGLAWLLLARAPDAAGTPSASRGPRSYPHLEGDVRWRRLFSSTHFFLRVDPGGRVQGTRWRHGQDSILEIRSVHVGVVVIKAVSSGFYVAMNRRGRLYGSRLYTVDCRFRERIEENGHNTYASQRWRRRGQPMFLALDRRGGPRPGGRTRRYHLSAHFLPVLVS
# miR-122 sensor = miR-122 inhibition in Huh7 cells | Huh7 miR-122 Renilla luciferase sensor, 48 h; neutral wells = 0, positive control = 100 | activation (reporter increase), % at 12.5 µM | actives 0.3% (n = 340,000) | AID 602342;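 active = mean replicate activation score at least 90 and every replicate individually at or above 90; inconclusive = only one of the two criteria met; inactive = neither criterion met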;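 also: higher luciferase means less miR-122 activity so hits act as miR-122 inhibitors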
# E-selectin induc = induces E-selectin expression in human endothelial cells; actives 0.37% (n = 260,000); P16581; activation, % at 7.58 µM; HUVEC E-selectin immunofluorescence imaging; normalized: neutral wells 0, TNF-alpha wells 100;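 active = mean E-selectin-positive cell signal at least 10% of the positive control, reached in at least 60% of replicates, without over 20% cell loss; inconclusive = no rule given, readout overlaps actives, possibly toxicity-flagged; inactive = the rest, including those meeting only one limit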
#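 System: HUVEC / Compound: single concentration / Signal: immunofluorescence imaging / Read-out: percent E-selectin-positive cells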
# SIRT5 inh = blocks human SIRT5 desuccinylation of peptide. Purified SirT5, succinyl-peptide AMC, trypsin-coupled fluorescence. Q9NXA8. inhibition, % at 15 µM. actives 1.1% (n = 330,000); in the data active = inhibition above about 15%; inconclusive = no clear call, values can overlap the other calls
# Target sequence (Q9NXA8 whole entry, looked up): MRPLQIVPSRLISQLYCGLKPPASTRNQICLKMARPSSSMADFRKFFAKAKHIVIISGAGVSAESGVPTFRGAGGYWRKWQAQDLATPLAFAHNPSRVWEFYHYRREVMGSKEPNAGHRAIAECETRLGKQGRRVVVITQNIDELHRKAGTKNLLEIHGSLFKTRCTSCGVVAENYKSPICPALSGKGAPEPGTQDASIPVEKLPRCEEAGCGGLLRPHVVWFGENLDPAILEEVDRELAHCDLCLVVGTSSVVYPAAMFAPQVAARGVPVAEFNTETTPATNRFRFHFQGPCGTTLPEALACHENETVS
# S100A4 MyoIIA = inhibitors of human S100A4 binding to myosin IIA peptide. P26447. S100A4/TAMRA-MyoIIA peptide fluorescence polarization. inhibition, % at 10.7 µM. actives 0.14% (n = 360,000). AID 652163;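 active = mean inhibition of at least 70% across replicates, with every replicate also reaching that level; inconclusive = mean inhibition reaches 70% but some replicates fall short; inactive = mean inhibition below 70%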
# Target sequence (P26447 whole entry, looked up): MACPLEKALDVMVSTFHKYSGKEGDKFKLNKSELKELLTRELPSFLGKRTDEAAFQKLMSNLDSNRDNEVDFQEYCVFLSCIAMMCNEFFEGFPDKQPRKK
#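 assay system = human S100A4 monomer with TAMRA-labelled myosin IIA peptide | also added = labelled myosin peptide probe, 5 nM | incubation = 5 min between mix addition and reading | control set = DMSO and TFP controls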
# * = called active by the depositor; ? = inconclusive; . = not tested or not shown; [ ] = remark or other dose. This is a sample that favours compounds with a hit; in the whole collection about 2.5% have one here.
SMILES,FGF22 binding,miR-122 sensor,E-selectin induc,SIRT5 inh,S100A4 MyoIIA
CO[C@@H]1CN(C)C(=O)c2cc(NS(=O)(=O)CC(F)(F)F)ccc2OC[C@@H](C)N(Cc2nccs2)C[C@@H]1C,0,.,0,1,.
O=C(CCCN1C(=O)/C(=C\c2cccs2)SC1=S)Nc1ccc(O)cc1C(=O)O,0,-1,.,-3,15
CCN(C(=O)CSc1nnc(-c2ccccc2Br)o1)C1CCS(=O)(=O)C1 (stereo not given),0,.,.,.,-3
O=S(=O)(NCCC1=CCCCC1)c1c(Cl)cccc1Cl,0,111*,0,-4,0
COc1ccc(OC)c(NC(=O)c2ccc(Cl)cc2)c1,0,.,.,0,6
Cc1noc(C)c1NC(=O)Nc1ccc2c(c1)CC(=O)N([C@H](C)CO)C[C@H](C)[C@@H](CN(C)Cc1ccc3c(c1)OCO3)O2,0,-1[16.7 µM],.,1,4
C[C@@H]1CN([C@H](C)CO)C(=O)Cc2cc(NC(=O)CCCCCC(=O)Nc3ccccc3N)ccc2O[C@H]1CN(C)Cc1ccc(Oc2ccccc2)cc1,0,0[16.7 µM],12,15*,0
C[C@H](NC(=O)[C@@H]1CCCN1C(=O)[C@@H]1CCCN1C(=O)OC(C)(C)C)c1ccccc1,0,.,0,16*,5
CCCNC(=O)C[C@H]1CC[C@@H]2[C@H](COC[C@@H](O)CN2Cc2ccc(Cl)c(Cl)c2)O1,-1,4[16.7 µM],0,-2,9
CCCCN(C)S(=O)(=O)c1ccc(C(=O)N(CCN(C)C)c2nc3ccc(C)cc3s2)cc1,44*,-6,.,6,3
CN(CC(=O)Nc1ccccc1C(F)(F)F)C(=O)COc1ncnc2sccc12,0,.,0,11,-3
CC(C)NC(=O)N(C)C[C@@H]1Oc2ccc(NC(=O)Nc3ccc4c(c3)OCO4)cc2C(=O)N([C@@H](C)CO)C[C@H]1C,0,1[16.7 µM],-3,2,-10
C[C@H](NC(=O)OCc1ccccc1)C(=O)NNC(=O)[C@H](C)NC(=O)OCc1ccccc1,0,-5,0,21*,-3
C[C@@H](NC(=O)C[C@H]1C=C[C@@H](NC(=O)c2cccnc2)[C@@H](CO)O1)c1ccccc1,0,.,0,0,-2
O=C(Nc1ccc2c(c1)OCO2)N[C@H]1CC[C@@H](CCNC(=O)C2CCCCC2)O[C@H]1CO,0,.,-2,6,-2
COc1cc(/C=C2/CCC/C(=C\c3cc(O)c(OC)c(Cl)c3)C2=O)cc(Cl)c1O,.,113*,.,.,.
CCCCOC(=O)c1sc2nc(N3CCOCC3)c3c(c2c1N)CC(C)(C)OC3,0,.,6,24*,5
C[C@@H]1CN([C@H](C)CO)C(=O)c2cc(N(C)C)ccc2O[C@@H](C)CCCCO[C@@H]1CN(C)Cc1ccc(C(F)(F)F)cc1,-1,-12[16.7 µM],1,7,-5
CNC[C@@H]1Oc2ccc(NC(=O)Nc3ccc(F)cc3)cc2CC(=O)N([C@@H](C)CO)C[C@@H]1C,0,-5[16.7 µM],0,-6,4
Cc1ccc(C(=O)c2cc3ccccc3o2)cc1[N+](=O)[O-],43*,-2,.,-2,1
COC(=O)/C(=C\c1cc(OC)c(OC)c(OC)c1)c1nc2ccccc2[nH]1,43*,.,0,-3,-6
COc1ccc(OC)c(NC(=O)c2csc(Cl)c2OC)c1,0,.,38*,-4,-7
COCC(=O)N1CC2(C1)[C@H](c1ccc(-c3ccccc3)cc1)[C@@H](CO)N2C(C)=O,0,.,0,-5,5
Cc1ccc(S(=O)(=O)Nc2ccc3c(c2)C(=O)N([C@H](C)CO)C[C@@H](C)[C@@H](CN(C)Cc2ccc(C(F)(F)F)cc2)OCCCC[C@@H](C)O3)cc1,0,-8[16.7 µM],.,18*,7
O=C(Nc1cccc(O)c1)c1ccc([N+](=O)[O-])cc1Cl,43*,11,.,-3,3
SMILES,FGF22 binding,miR-122 sensor,E-selectin induc,SIRT5 inh,S100A4 MyoIIA
C[C@@H]1CN([C@H](C)CO)C(=O)c2cc(C#Cc3cccc(F)c3)cnc2O[C@@H]1CN(C)C(=O)C1CCOCC1,.,-7[16.7 µM],0,.,.
CCOCC(O)CNC(=O)c1ccc(OC2CCN(C(=O)c3cccnc3)CC2)cc1 (stereo not given),0,.,.,1,4
CCN1CCN(C(=O)CN(CC)S(=O)(=O)c2ccc3ccccc3c2)CC1,0,.,.,23*,-4
CC(=O)Oc1ccc(/C=C2/SC(=S)N(Cc3ccccc3)C2=O)cc1,0,.,.,16*,-3
C[C@@H]1CN([C@H](C)CO)C(=O)Cc2cc(NS(=O)(=O)c3ccccc3)ccc2O[C@H]1CN(C)Cc1ccc(Cl)c(Cl)c1,0,0[16.7 µM],0,18*,-8
O=C(C[C@H]1CC[C@@H]2[C@H](COC[C@@H](O)CN2S(=O)(=O)c2cccc(Cl)c2)O1)Nc1ccc(-c2ccccc2)cc1,1.3*,-8[16.7 µM],0,11,-55
Cc1ccc(S(=O)(=O)N(CC(=O)N2CCC(C)CC2)c2cccc(C)c2)cc1,.,144*,.,.,.
CCC(=O)N1CCC2(CC1)CN(C(=O)Nc1ccccc1F)[C@H](CO)c1c2c2ccc(OC)cc2n1C,0,.,0,.,.
COc1ccccc1Cc1nc(-c2ccncc2)no1,43*,.,.,-9,0
Cc1ccc(NS(=O)(=O)c2cccc3nsnc23)cc1C,0,114*,0,-8,0
CCc1ccc(NC(=O)CSCc2nc(N)nc(Nc3ccccc3CC)n2)cc1,.,-5,2,.,.
O=S(=O)(c1cccs1)N1CCCCN2[C@H](CO)[C@H](c3ccc(C4=CCCCC4)cc3)[C@H]2C1,-1,-28[16.7 µM],.,20*,-5
CN(C)C(CNC(=O)CCc1nc2cc(Cl)ccc2n(Cc2ccccc2)c1=O)c1ccccc1 (stereo not given),0,-7,0,-1,190*
O=C(C[C@H]1CC[C@H]2[C@@H](COC[C@@H](O)CN2C(=O)Nc2cccc(Cl)c2)O1)NCC1CCCCC1,0,-1[16.7 µM],0,-2,15
Cc1c(NC(=O)c2ccc(NC(=O)C3CC3)cc2)cccc1C(=O)O,0,1,-1,20*,-7
CNC[C@H]1Oc2ccc(NC(=O)CCCN(C)C)cc2C(=O)N([C@H](C)CO)C[C@@H]1C,.,-5[16.7 µM],0,-3,?
Cn1cc(CNCc2cnc3ccccn23)c(-c2ccc(Oc3ccccc3)cc2)n1,44*,.,0,-5,6
O=C(Nc1ccc(F)cc1)N1CC(=O)N2[C@H](CO)[C@H](c3ccc(Br)cc3)[C@H]2C1,.,.,0,-1,1
C[C@H](CO)N1C[C@H](C)[C@@H](CN(C)C(=O)NC2CCCC2)Oc2ncc(-c3ccncc3)cc2C1=O,0,.,0,-5,0
O=C(CC1CC1)N1CC2(C1)[C@@H](c1ccccc1)[C@@H](CO)N2Cc1cccc(F)c1,0,.,0,19*,0
